This excerpt belongs to a sample that is enriched for hits.
T cruzi growth-1 – inhibitors of T. cruzi proliferation | T. cruzi beta-gal in NIH3T3, GalScreen luminescence, 90 h | inhibition, % at 8.34 µM | 77,000 tested, 5.9% active | AID 624255;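 active means mean inhibition above about 93%, with at least 55% of replicates each passing it, limit read from the data, passing the limit was not always enough; inconclusive means only one of those two conditions holds; inactive means neither condition holds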
IDH1 mut inh – IDH1 R132H (human) inhibition. inhibition, % at 10 µM. AID 624101. IDH1 R132H reductase, diaphorase/resazurin fluorescence, 60 min. 70,000 tested, 0.18% active. O75874; in the data active means inhibition above about 34%; inconclusive means no clear call, values can overlap the other calls; inactive means below about 11%;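 further: 0% = DMSO and 100% = no enzyme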
Target sequence (O75874 whole entry R132H): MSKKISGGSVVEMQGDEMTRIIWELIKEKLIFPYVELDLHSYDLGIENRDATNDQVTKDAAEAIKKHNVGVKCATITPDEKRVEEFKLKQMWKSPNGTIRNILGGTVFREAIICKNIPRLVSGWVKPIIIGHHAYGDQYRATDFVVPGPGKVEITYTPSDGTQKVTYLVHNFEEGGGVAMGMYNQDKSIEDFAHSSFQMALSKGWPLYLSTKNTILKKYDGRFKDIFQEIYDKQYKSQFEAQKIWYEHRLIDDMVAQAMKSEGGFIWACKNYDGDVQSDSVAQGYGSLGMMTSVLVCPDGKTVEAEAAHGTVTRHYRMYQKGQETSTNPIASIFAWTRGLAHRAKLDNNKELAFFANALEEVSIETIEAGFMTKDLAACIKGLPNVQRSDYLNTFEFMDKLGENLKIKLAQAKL
GASC1 inh – inhibitors of human demethylase GASC-1 KDM4C | Q9H3R0 | GST-KDM4C 2-372, H3K9me3 peptide, LANCE TR-FRET | inhibition, % at 12.5 µM | 96,000 tested, 0.15% active | AID 720574;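 active means mean replicate inhibition above about 25%, with at least 55% of replicates also reaching it, limit read from the data, passing the limit was not always enough; inconclusive means only one of those two conditions met; inactive means neither condition met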
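Material: N-terminal GST-fused human GASC-1 (KDM4C) fragment, residues 2-372. Input: 10 nM enzyme. Incubation: enzyme reaction 30 min, then detection 60 min, both room temperature. Doses: one test concentration per compound. Read-out basis: inhibition from TR-FRET ratio decrease. Detection: LANCE TR-FRET, excitation 340 nm, emissions 618 and 671 nm.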
T cruzi growth-2 – blocks T. cruzi growth in NIH3T3 host cells; 5,600 tested, 72% active; inhibition, % at 8.35 µM; T. cruzi beta-gal in NIH3T3, GalScreen luminescence, 90 h; AID 651739; shares compounds with T cruzi growth-1;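 active means mean replicate inhibition above about 95% and at least 55% of replicates individually reaching it, limit read from the data; inconclusive means only one of the two criteria is met; inactive means neither criterion is met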
T cruzi growth-3 – blocks T. cruzi growth in NIH3T3 host cells | shares compounds with T cruzi growth-1 | T. cruzi beta-gal in NIH3T3, GalScreen luminescence, 90 h | inhibition, % at 2.09 µM | 5,600 tested, 21% active | AID 651740;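 active means mean inhibition above about 95%, with at least 55% of replicates also reaching it, limit read from the data; inconclusive means meets just one of the two conditions; inactive means meets neither condition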;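 further: plate controls were neutral control median for no effect and positive control median for full effect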
NIH3T3 tox – kills mouse NIH/3T3 fibroblasts; 5,600 tested, 14% active; NIH/3T3 viability, CellTiter-Glo ATP luminescence, 90 h; cytotoxicity (signal decrease), % at 8.35 µM; shares compounds with T cruzi growth-1; AID 651742;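 active means mean signal decrease across replicates above about 35% based on untreated-well scatter, with enough replicates individually passing, limit read from the data; inconclusive means no rule stated though some were filed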;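 further: 0% = median of neutral control wells and 100% = median of positive control wells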
NIH3T3 tox 2 – NIH/3T3 (mouse) viability loss; shares compounds with T cruzi growth-1; inhibition, % at 24.9 µM; NIH/3T3 viability, CellTiter-Glo ATP luminescence, 90 h; 5,600 tested, 56% active;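 active means mean loss of cell viability signal at or above a set limit, and enough replicates individually reaching it; inconclusive means meets only the mean limit or only the replicate share; inactive means meets neither condition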;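 further: 0% = median of neutral control wells and 100% = median of positive control wells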
The depositor's hits bear a star; ? = inconclusive; · = no result shown.

SMILES	T cruzi growth-1	IDH1 mut inh	GASC1 inh	T cruzi growth-2	T cruzi growth-3	NIH3T3 tox	NIH3T3 tox 2
C[C@@H]1CN([C@@H](C)CO)S(=O)(=O)c2ccc(C#Cc3ccccn3)cc2O[C@@H]1CN(C)Cc1cccc(F)c1	119*	-3	-1	108*	?	31	21
CCC(=O)N1CCCCN2[C@@H](CO)[C@@H](c3ccc(C#Cc4cccnc4)cc3)[C@@H]2C1	111*	·	1	102*	76	8	8
O=C(C[C@@H]1CC[C@H]2[C@@H](COC[C@H](O)CN2Cc2cc(F)ccc2F)O1)NCc1ccc(Cl)cc1	27	·	2	·	·	·	·
O=C(c1cccnc1)N1CC(=O)N2[C@H](CO)[C@H](c3ccc(/C=C/c4ccccc4)cc3)[C@H]2C1	·	·	-2	·	·	·	·
O=C(CSc1nc(-c2ccc(F)cc2)cs1)Nc1ccc(N2CCOCC2)c(Cl)c1	·	0	·	·	·	·	·
Cc1noc(C)c1NC(=O)NCC[C@@H]1CC[C@H](NC(=O)c2ccncc2)[C@H](CO)O1	-66	0	8	·	·	·	·
CN1c2ccc(C3=CCCCC3)cc2[C@@H]2[C@@H](CCN2S(=O)(=O)c2ccccc2)[C@@H]1CO	105*	·	0	96*	106*	33	78*
CN1C(=O)c2cc(NC(=O)c3cccc(F)c3)ccc2OC[C@H]2O[C@@H](CC(=O)NCc3ccccc3Cl)CC[C@H]21	73	·	-1	·	·	·	·
C[C@@H]1CN([C@@H](C)CO)S(=O)(=O)c2ccc(C#Cc3cccc(F)c3)cc2O[C@@H]1CN(C)C	-12	-1	-1	·	·	·	·
N#C[C@@H]1[C@@H](c2ccc(C3=CCCC3)cc2)[C@@H](CO)N1c1nc(-c2ccccc2)cs1	108*	·	-3	96*	40	6	13
CN1C(=O)c2cc(NC(=O)c3ccc(F)c(F)c3)ccc2OC[C@H]2O[C@@H](CC(=O)N[C@H]3CCN(Cc4ccccc4)C3)CC[C@@H]21	94	·	1	·	·	·	·
COc1cccc(C#Cc2cnc3c(c2)C(=O)N([C@H](C)CO)C[C@@H](C)[C@H](CN(C)C)O3)c1	102*	4	-1	102*	44	29	105*
C[C@@H]1CN([C@H](C)CO)C(=O)c2cc(NC(=O)Nc3ccc(F)cc3)ccc2O[C@H]1CN(C)Cc1ccc(C(F)(F)F)cc1	86	·	0	·	·	·	·
Cc1noc(C)c1NC(=O)Nc1ccc2c(c1)C(=O)N([C@@H](C)CO)C[C@H](C)[C@@H](CN(C)C(=O)Nc1ccc(C(F)(F)F)cc1)OCCCC[C@@H](C)O2	83	·	0	·	·	·	·
C[C@@H]1CCCCO[C@H](CN(C)C(=O)c2ccccc2)[C@@H](C)CN([C@@H](C)CO)C(=O)c2cc(NC(=O)Nc3cccc4ccccc34)ccc2O1	86	·	10	·	·	·	·
O=C(O)C[C@@H]1C[C@H]2c3cc(NC(=O)Nc4ccc(C(F)(F)F)cc4)ccc3O[C@H]2[C@@H](CO)O1	-8	0	-1	·	·	·	·
C[C@@H]1CN([C@H](C)CO)C(=O)c2cc(/C=C/c3ccccc3)cnc2O[C@H]1CN(C)S(=O)(=O)c1ccccc1F	109*	0	0	113*	59	-3	24*
CC(NS(=O)(=O)c1ccc(F)cc1)C(=O)Nc1ccc(C(N)=O)cc1 (stereo not given)	·	0	·	·	·	·	·
COc1ccccc1C#Cc1ccc([C@H]2[C@@H](CO)N3CCCCN(C(=O)C4CCC4)C[C@@H]23)cc1	106*	·	-2	111*	?	50*	74*
CCCN(C)C[C@H]1OCCCC[C@@H](C)Oc2ccc(NC(=O)C3CCCCC3)cc2C(=O)N([C@@H](C)CO)C[C@H]1C	102*	·	1	104*	50	4	9

Bioassay records as filed in PubChem BioAssay.
